Assay [1] relates to Rattus norvegicus. Description: Antihypertensive activity using C16-PAF in rat at a doses ranging from 1-10 nmol/kg iv. Format: functional. The method in brief:
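Male Wistar rats (350-430 g, 3-6 per group) under sodium pentobarbital anesthesia (60 mg/kg). Arterial pressure was recorded through a femoral artery catheter. Doses were given iv through a vena cava catheter once readings were stable. Pressure and heart rate were followed every 5 min for 40 min. Falls were expressed relative to C16-PAF given at 1-10 nmol/kg iv.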

The next assay is filed under the species Oryctolagus cuniculus. The assay is described as follows: Relative activity against platelet aggregation in [14C]5-HT preloaded rabbit platelet for 2 mins. Format: functional. The gist of the method:
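Rabbit platelets preloaded with [14C]serotonin were incubated with a range of analogue amounts for 2 min at 20 °C, and [14C]serotonin release was measured. Activity was expressed relative to the ED50 of C16-PAF.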

A short description of assay [2]: Ratio of antihypertension to platelet activation.
The subject of assay [3] is Rattus norvegicus. Description: Hypotensive activity in spontaneously hypertensive rat expressed as decrease in systolic BP at 0.3mg/kg, po. The format is functional. The method in brief: (§1)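 Male SHR (18-20 weeks old), food withdrawn 24 h beforehand with free access to water; compound given orally; systolic blood pressure in the tail artery read indirectly by tail-cuff, heart rate recorded simultaneously; decrease in systolic pressure (mmHg) taken 3 h after dosing; n = 4-5 animals per dose.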

Assay [4] concerns Rattus norvegicus. The assay is described as follows: Hypotensive activity in spontaneously hypertensive rat expressed as decrease in systolic BP at 25 mg/kg, po. The format is functional. The gist of the method:
as §1

The subject of assay [5] is Rattus norvegicus. The assay is described as follows: Hypotensive activity in spontaneously hypertensive rat expressed as decrease in systolic BP at 3 mg/kg, po. Format: functional. The method in brief:
as §1

Assay [6] relates to Rattus norvegicus. Description: Hypotensive activity in spontaneously hypertensive rat expressed as decrease in systolic BP at 0.1 mg/kg, po. Format: functional. The method in brief:
(§2)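 Male SHR aged 18-20 weeks, fasted 24 h with free access to water, dosed orally. Systolic pressure was measured indirectly by tail cuff, with heart rate recorded at the same time. The fall in mmHg was read 3 h after dosing, with 4-5 animals per dose, reported as mean ±.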

Assay [7] concerns Rattus norvegicus. Description: Hypotensive activity in spontaneously hypertensive rat expressed as decrease in systolic BP at 1 mg/kg, po. The format is functional. The gist of the method:
as §2

These results are taken from ChEMBL document CHEMBL1123217, “Molecular design toward biologically significant compounds based on platelet activating factor: a highly selective agonist as a potential antihypertensive agent” (1986).

In the assay on Rattus norvegicus [1], `CCCCCCCCCCCCCCCCOCC(OC(C)=O)C(C)OP(=O)([O-])OCC[N+](C)(C)C` (stereo in doubt) showed a Relative activity of 0.0002.

Consider `CCCCCCCCCCCCCCCCOCC(OC(C)=O)C(C)OP(=O)([O-])OCC[N+](C)(C)C` (stereo in doubt; 6), for which the Relative activity in the assay filed under Oryctolagus cuniculus is recorded as 0.00089; with Rattus norvegicus [1], 0.0014. Moreover, the Ratio in assay [2] worked out at 1.57.

On to `CCCCCCCCCCCCCCCCOCC(COP(=O)([O-])OCC[N+](C)(C)C)OC(C)=O` (stereo unspecified) [PLATELET ACTIVATING FACTOR], for which the Relative activity in the assay listed under Oryctolagus cuniculus and with Rattus norvegicus [1] was 1 in each case. Further, the Decrease in the assay with Rattus norvegicus [3] is on record as 4 mmHg; in the assay with Rattus norvegicus [4], 53 mmHg; in the assay on Rattus norvegicus [5], 5 mmHg. Besides, the Ratio in assay [2] is recorded as 1.

With `CCCCCCCCCCCCCCCCOC(C)C(COP(=O)([O-])OCC[N+](C)(C)C)OC(C)=O` (stereo in doubt; 2), the Relative activity worked out at 0.0087 in the assay filed under Oryctolagus cuniculus and 0.059 in the assay on Rattus norvegicus [1]. The Decrease in the assay on Rattus norvegicus [6] amounted to 35 mmHg; with Rattus norvegicus [7], 69 mmHg. The Ratio in assay [2] stood at 6.78.

Take `CCCCCCCCCCCCCCCCOC(C)C(COP(=O)([O-])OCC[N+](C)(C)C)OC(C)=O` (single isomer, unassigned; enantiomer 3): the Relative activity in the assay filed under Oryctolagus cuniculus stood at 0.00056; with Rattus norvegicus [1], 0.0001. Besides, the Ratio in assay [2] amounted to 0.18.

With `CCCCCCCCCCCCCCCCOCC(OC(C)=O)C(C)OP(=O)([O-])OCC[N+](C)(C)C` (single isomer, unassigned), the values for the Relative activity in the assay filed under Oryctolagus cuniculus and in the assay on Rattus norvegicus [1] were 0.00055 and 0.001, respectively. Moreover, the Ratio in assay [2] was found to be 1.82.

In turn, `CCCCCCCCCCCCCCCCOCC(C)(COP(=O)([O-])OCC[N+](C)(C)C)OC(C)=O` (stereo unspecified) returned a Relative activity with Rattus norvegicus [1] of 0.0001.

On to `CCCCCCCCCCCCCCCCOC(C)C(COP(=O)([O-])OCC[N+](C)(C)C)OC(C)=O` (single isomer, unassigned; enantiomer 2), for which, in the assay on Rattus norvegicus [1], the Relative activity is listed as 0.0002.

With `CCCCCCCCCCCCCCCCOCC(OC(C)=O)C(C)OP(=O)([O-])OCC[N+](C)(C)C` (stereo in doubt; 5), in the assay with Rattus norvegicus [1], the Relative activity came out at 0.002. Also, the Ratio in assay [2] was determined as 3.64.

Take `CCCCCCCCCCCCCCCCOC(C)C(COP(=O)([O-])OCC[N+](C)(C)C)OC(C)=O` (stereo in doubt; 3): the Relative activity in the assay with Rattus norvegicus [1] was 0.00033.
